pEC50: −log10 of the molar value.
How the values were obtained:
Mus musculus [1] = assay: Antimalarial potency was evaluated by the increase of life span of mice (Mus musculus) at 1 mg/kg; type: functional
In short: (§1)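 Mice infected with P. berghei were treated daily in a 4-day suppressive test, with the dose as given in each line. Increase of life span = (T/C − 1) × 100%, where T and C are the mean survival days of the treated and control groups.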

FM3A = assay: Cytotoxicity of compound was tested against mouse mammary tumor FM3A cells; type: functional, cell-based
[2] = Selectivity index defined as mean of EC50 value for FM3A cells/mean of EC50 value for Plasmodium falciparum was determined; type: functional
In short: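 Index is the mean EC50 in FM3A mouse mammary tumor cells (the host-cell model) divided by the mean EC50 against chloroquine-sensitive P. falciparum FCR-3.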

Mus musculus [3] = assay: In Vivo antimalarial activity of compound was tested in Plasmodium berghei infected mice (Mus musculus); type: functional
In short: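 Four-day suppressive test in P. berghei-infected mice, dosed daily at up to 3.0 mg/kg per day. Parasitemia is the number of infected erythrocytes over total erythrocytes. Survival is scored as increase of life span: ILS = (T/C − 1) × 100%, using mean survival days of the treated (T) and control (C) groups.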

Plasmodium falciparum = assay: In vitro antimalarial activity against Plasmodium falciparum; type: functional, organism-based
In short: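 Chloroquine-sensitive P. falciparum, FCR-3 strain, grown in vitro; potency is reported as EC50.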

Mus musculus [4] = assay: Antimalarial potency was evaluated by the increase of life span of mice (Mus musculus) at 3 mg/kg; type: functional; in short: as §1

Compound | ILS at 1 mg/kg (Mus musculus [1]) [%] | pEC50 (FM3A) | Selectivity index [2] | ED50 (Mus musculus [3]) [mg/kg] | ED90 (Mus musculus [3]) [mg/kg] | pEC50 (Plasmodium falciparum) | ILS at 3 mg/kg (Mus musculus [4]) [%]
COC(=O)[C@@]12OC[C@]34[C@H]([C@@H](O)[C@@H]1O)[C@@]1(C)CC(=O)C(OC(C)=O)=C(C)[C@@H]1C[C@H]3OC(=O)[C@H](OC(C)=O)[C@@H]24 | 49 | 4.80 | 410 | 0.46 | 0.98 |  | 
COC(=O)O[C@H]1C(=O)O[C@@H]2C[C@H]3C(C)=C(O)C(=O)C[C@]3(C)[C@H]3[C@@H](O)[C@H](O)[C@@]4(C(=O)OC)OC[C@]32[C@@H]14 |  | 5.06 | 164 |  |  | 7.28 | 
CCCOC(=O)OC1=C(C)[C@@H]2C[C@H]3OC(=O)[C@H](OC(=O)OCCC)[C@H]4[C@]5(C(=O)OC)OC[C@]34[C@H]([C@@H](O)[C@@H]5O)[C@@]2(C)CC1=O |  | 5.18 | 66 |  |  | 7.00 | 
COC(=O)[C@@]12OC[C@]34[C@H]([C@@H](O)[C@@H]1O)[C@@]1(C)CC(=O)C(OC(=O)OC(C)C)=C(C)[C@@H]1C[C@H]3OC(=O)[C@H](OC(=O)OC(C)C)[C@@H]24 |  | 4.96 | 138 | 1.4 | > 3 | 7.10 | 86
COC(=O)OC1=C(C)[C@@H]2C[C@H]3OC(=O)[C@H](OC(=O)OC)[C@H]4[C@]5(C(=O)OC)OC[C@]34[C@H]([C@@H](O)[C@@H]5O)[C@@]2(C)CC1=O |  | < 4.20 | >700 | 1.3 | 3 | 7.05 | 196
COC(=O)[C@@]12OC[C@]34[C@H]([C@@H](O)[C@@H]1O)[C@@]1(C)CC(=O)C(OC(C)=O)=C(C)[C@@H]1C[C@H]3OC(=O)[C@H](O)[C@@H]24 |  | < 4.49 | >36 |  |  | 6.06 | 
CCCCOC(=O)OC1=C(C)[C@@H]2C[C@H]3OC(=O)[C@H](OC(=O)OCCCC)[C@H]4[C@]5(C(=O)OC)OC[C@]34[C@H]([C@@H](O)[C@@H]5O)[C@@]2(C)CC1=O |  | 6.15 | 50 |  |  | 7.85 | 
CCOC(=O)OC1=C(C)[C@@H]2C[C@H]3OC(=O)[C@H](OC(=O)OCC)[C@H]4[C@]5(C(=O)OC)OC[C@]34[C@H]([C@@H](O)[C@@H]5O)[C@@]2(C)CC1=O |  | 4.44 | 563 | 0.49 | 1.9 | 7.19 | 182
COC(=O)[C@@]12OC[C@]34[C@H]([C@@H](O)[C@@H]1O)[C@@]1(C)CC(=O)C(O)=C(C)[C@@H]1C[C@H]3OC(=O)[C@H](OC(C)=O)[C@@H]24 [BRUCEINE B] |  | 5.10 | 333 |  |  |  | 
COC(=O)[C@@]12OC[C@]34[C@H]([C@@H](O)[C@@H]1O)[C@@]1(C)CC(=O)C(O)=C(C)[C@@H]1C[C@H]3OC(=O)[C@H](O)[C@@H]24 [BRUCEOLIDE] |  |  |  | 1.1 |  |  | 
CCN(CC)CCCC(C)Nc1ccnc2cc(Cl)ccc12 (stereo not drawn) [CHLOROQUINE] |  | 4.49 | 1780 | 2 | 3.3 |  | 15
